Test system: MS2 coat protein
Test: apparent Kd, MS2 coat protein; higher = weaker binding; RNA-MaP array; FMN 200 µM where present
Method in brief: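 Two titrations, one without ligand and one with constant ligand, were run with SNAP-549-labelled MS2 coat protein from 0.7 or 1.5 nM, doubling to 3 µM. The targets were designs transcribed by stalled E. coli RNA polymerase on Illumina sequencing-chip clusters, in 100 mM Tris-HCl pH 7.5, 80 mM KCl, 4 mM MgCl2, BSA, DTT, yeast tRNA and Tween-20. The apparent Kd is the median of filtered per-cluster binding-curve fits, with green signal normalised to red-channel RNA signal and control-cluster median Fmax.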

[1] = designed as: OFF switch for flavin mononucleotide, no ligand
[2] = ligand present: flavin mononucleotide, designed as: OFF switch for flavin mononucleotide
[3] = designed as: ON switch for flavin mononucleotide, no ligand
[4] = ligand present: flavin mononucleotide, designed as: ON switch for flavin mononucleotide

| Sequence | apparent Kd [1] [nM] | apparent Kd [2] [nM] | apparent Kd [3] [nM] | apparent Kd [4] [nM] |
| --- | --- | --- | --- | --- |
| CUUGUGUUAGGAUAUGCGCCCUGAAGUGGAAGGGCCAGAGAGCAGAAGGGACAUGAGGAUCACCCAUGUGUGAC | 79.7 | 125 | – | – |
| CUUUAGUAAGGAUAUCAGCUUAGGAGGUUGGUAAUGAGAGCUGAGAAGGUACAUGAGGAUCACCCAUGUUAGUU | 17.3 | 19.7 | – | – |
| CUUUAGUGAGGAUAUCAGUAGUAAUACAAUAGUAUUAUUACUGAGAAGGCACAUGAGGAUCACCCAUGUUCCUC | 29.4 | 120 | – | – |
| CUUUAGUGAGGAUAUCAGUAGUAGAACAAUAGUACUACUACUGAGAAGGCACAUGAGGAUCACCCAUGUUCCUC | 31 | 157 | – | – |
| CUUUAGUGAGGAUAUUAGUAGUAAUACAAUAGUAUUACUACUGAGAAGGCACAUGAGGAUCACCCAUGUUCCUC | 27.8 | 292 | – | – |
| CUUUCGUGAGGAUAUGUGGCUUCGAUCGUGAGAUCGAGGAAACAGAAGGCACAUGAGGAUCACCCAUGUUCCUC | 35.9 | 421 | – | – |
| CUUUCGUGAGGAUAUGUGGCUUCGAUCGUGAGAUCGAGGCUACAGAAGGCACAUGAGGAUCACCCAUGUUCCUC | 38.8 | 487 | – | – |
| CUUUUGGGAGGAUAUACAUGAGGAUCACCCAUGUGGUCGUGACCAAGUAAGCGCACUCGUAGAAGGCCCACGAC | 66.7 | 98 | – | – |
| CUUUUGUCAGGAUAUGAGUAGUAGAACAAUAGUACUACUACUCAGAAGGGACAUGAGGAUCACCCAUGUUCCUC | 16.6 | 50.5 | – | – |
| CUUUUGUGAGGAUAUCAGUAGUAAAAAAAUAAAAUUUCUACUGAGAAGGCACAUGAGGAUCACCCAUGUUCCUC | 34 | 184 | – | – |
| CUUUUGUGAGGAUAUCAGUAGUAAAAAUAUAAAAUUACUACUGAGAAGGCACAUGAGGAUCACCCAUGUUCCUC | 39.7 | 244 | – | – |
| CUUUUGUGAGGAUAUCAGUAGUAAAUAAAUAAAAUUACUUCUGAGAAGGCACAUGAGGAUCACCCAUGUUCCUC | 34.1 | 251 | – | – |
| CUUUUGUGAGGAUAUCAGUAGUAAAUAAAUAAAAUUAUUACUGAGAAGGCACAUGAGGAUCACCCAUGUUCCUC | 40.1 | 192 | – | – |
| CUUUUGUGAGGAUAUCAGUAGUAAAUAUAUAAAAUUACUACUGAGAAGGCACAUGAGGAUCACCCAUGUUCCUC | 38.1 | 274 | – | – |
| CUUUUGUGAGGAUAUCAGUAGUAUAAAAUUAAAAUUACUACUGAGAAGGCACAUGAGGAUCACCCAUGUUCCUC | 35.2 | 201 | – | – |
| CUUUUGUGAGGAUAUCAGUGGUAAUACAAUAGUAUUACUACUGAGAAGGCACAUGAGGAUCACCCAUGUUCCUC | 44.5 | 220 | – | – |
| CUUUUGUGAGGAUAUUAGUAGUAAUACAAUAGUAUUACUACUGAGAAGGCACAUGAGGAUCACCCAUGUUCCUC | 38.2 | 147 | – | – |
| GAAAACUGAGGAUAUACUUUGGGAAAAGAAAAGAUGAUGUUACAUGAGGAUCACCCAUGUAGAAGGCAGAAAAA | 25.9 | 36 | – | – |
| GAAAAGUGAGGAUAUGGUAAUGUAAGUAUGUAGUAUGUAAUCCAGAAGGCACAUGAGGAUCACCCAUGUAAAAG | 23 | 25.2 | – | – |

| Sequence | apparent Kd [1] [nM] | apparent Kd [2] [nM] | apparent Kd [3] [nM] | apparent Kd [4] [nM] |
| --- | --- | --- | --- | --- |
| GAAAGGGCAGGAUAUGCAUGUUGGCAAAAUUCUCAGCAAGAACAUGAGGAUCACCCAUGUAGAAGGGCCAACGG | 42.3 | 59.9 | – | – |
| GAAGAAAAGGCAGGAUAUCAGAAACACAUGAUAAGGAGAUGCAACAUGAGGAUCACCCAUGUAAAUGAGAAGGGCCGCCCUUCC | 35.6 | 62.1 | – | – |
| GAAGAUGGUGAGGAUAUCAUUAACCACAUCGGAUGAGAAGGUACCACAUGAGGAUCACCCAUGUACAUAUUACU | 22.4 | 22.9 | – | – |
| GAAGCUAUCGGAGGAUAUUCAUAGCCGAAAGGCACAUGAGGAUCACCCAUGUGCGGAAACGCUUGGGAGAAGGCCGAUAGCUUC | – | – | 25.4 | 14.7 |
| GAAGGAUGAGCGUAGGAUAUAGGAGGAGUGACAUGAGGAUCACCCAUGUGGUAGGAGGGAGGGUACUAGAAGGACGAGGAAGAGG | – | – | 63.5 | 52.2 |
| GAAUAAUUGAUCCAAUAUAACAACAUGAGGAUCACCCAUGUGCAGGAUAUCGUAUUUAUUAUAUACGAGAAGGGCAAGAACUGU | 343 | 475 | – | – |
| GAAUAAUUGAUCCAUUUUUAAAACAUGAGGAUCACCCAUGUGCAGGAUAUCGUGAGAGUUAAAUACGAGAAGGGCAAGAACUGU | 123 | 173 | – | – |
| GAAUAAUUGAUCCAUUUUUAAAACAUGAGGAUCACCCAUGUGCAGGAUAUCGUGUGAGUUAAAUACGAGAAGGGCAAGAACUGU | 201 | 214 | – | – |
| GAAUAUUCGUGGUACAUGAGGAUCACCCAUGUGUCUUUACAUGAGGAUAUGGAUUCUAAUUGGAUCCAGAAGGCAUGAAUAUUC | – | – | 75.5 | 31.2 |
| GAAUAUUCGUUGAACAUGAGGAUCACCCAUGUAACUUGACAUGAGGAUAUGGAUUCUAAUUGGAUCCAGAAGGCAUGAAUAUUC | – | – | 75.3 | 26.9 |
| GAAUAUUCGUUGAACAUGAGGAUCACCCAUGUAACUUGACAUGAGGAUAUGGAUUCUAAUUGGAUCCAGAAGGUAUGAAUAUUC | – | – | – | 91.8 |
| GAAUGUUGAGGAUAUACAUGAGGAUCACCCAUGUGUUAGCAGAGUCUGCCCGUCUUCAGUAGAAGGCAACAUUC | 17.2 | 42.4 | – | – |
| GAAUUUUUACAGAAGGUGUUUUACAUGAGGAUCACCCAUGUUUUAUUGUUUAAAUUUGUUAUUUACAAGGAUAUGUUCUAUUCU | – | – | 26.7 | 19.7 |
| GACAGUGCUAAUAAAUAAGAUCUACAUGAGGAUCACCCAUGUAAGGAUAUCGUCAGGAAUACUGACGAGAAGGUACAUGCACUG | 15.4 | 26.2 | – | – |
| GACAUACAUGAGGAUCACCCAUGUACAAACGUACAAGGAUAUGUGUGGAAACCGUACUAUACAGAAGGUGUUUGUC | – | – | 47.6 | 41.5 |
| GACAUACAUGAGGAUCACCCAUGUUCAAACGAACAAGGAUAUGUGUGGAAACCAUACUAUACAGAAGGUGUCUGUC | – | – | 81.7 | 97.7 |
| GACAUACAUGAGGAUCACCCAUGUUCAGACGAACAAGGAUAUGUGUGGAAACCAUACUAUACAGAAGGUGUCUGUC | – | – | 78.4 | 36 |
| GACAUGAGGAUCACCCAUGUCCAACCAGAAGGCCAGAAAUCGAACCCGUGUAUCGGGUCCGAGAUGGAGGAUAUGGGCGCCGAA | – | – | 72.4 | 32.4 |
| GACAUGAGGAUCACCCAUGUCCUUCCAGAAGGCUGGCGCGCGAAACCUAAAUCAGUUCCGCGCACAGAGGAUAUGGGCAGUUGG | – | – | 72.2 | 15.9 |

| Sequence | apparent Kd [1] [nM] | apparent Kd [2] [nM] | apparent Kd [3] [nM] | apparent Kd [4] [nM] |
| --- | --- | --- | --- | --- |
| GACGCGCUCACAGGAUAUAGAUCCUCAGUGGCUCUAGAAGGGUGAACGUGCCCGAACGGGACAUGAGGAUCACCCAUGUAAUAA | – | – | 34.9 | 13.2 |
| GACUCGAAUGUAGGAUAUGCUGAGGAUAACUCAGCAGAAGGACAUGAGGAUCACCCAUGUCAAUGAGUGAAUAAUAAACGAGUC | 29 | 245 | – | – |
| GACUCGCGCACAGGAUAUCCACGUAGCGGACGUGGAGAAGGGUGACAUGAGGAUCACCCAUGUACGUGAGUCUAGAUCACUUCC | – | – | 40.2 | 22.8 |
| GACUGACAUGAGGAUCACCCAUGUAUUCGAGCAUGAGGAUAUAUGACACGUCAUCGGCGGAUAGAAGGCAUGGUUG | – | – | 124 | 185 |
| GACUGCCGAGGAUAUACAUGAGGAUCACCCAUGUGCUUCAGCAUUUAAUAAUGCAUGGGUAGAAGGCGGUAGUC | 42.8 | 74.6 | – | – |
| GACUGUCUAGGAUAUGCGACGUUUUACAUGAGGAUCACCCAUGUUGUCUGCGUGUGUGUGGCAGAAGGAGACAAAC | 13 | 19.9 | – | – |
| GACUUGGCUACAUGAGGAUCACCCAUGUUUGACUGGAUCAAUUAGGAUAUAGUGAUAUGCAACAAUUAGAAGGGAUGUUUACGG | – | – | 56.6 | 45.2 |
| GAGAUCAUCACAGGAUAUGCAUUCCAUAAGUGGGCAGAAGGGUGAGAUUCAAGUGGACAUGAGGAUCACCCAUGUAUACUGCCU | – | – | 33.1 | 17.3 |
| GAGAUGUCAGGAUAUGUGUAAAGAAUAAAACAAAUAACAACACAGAAGGGACAUGAGGAUCACCCAUGUUACUC | 24.9 | 54.6 | – | – |
| GAGAUGUGAGGAUAUCUAGACCGCGGAAGAGCUGCGGUCCGAGAGAAGGCACAUGAGGAUCACCCAUGUGAUGA | 46.2 | 145 | – | – |
| GAGCGAAAGCUCAAUGUCGAUAGCAGAAGGACAUGAAUAACAUGAAUAACAUGAGGAUCACCCAUGUAGGAUAUGCUAUCGACU | 11.1 | 108 | – | – |
| GAGCGAAAGCUCAAUGUCGAUAGCAGAAGGACAUGUAAAACCAUGAAAACAUGAGGAUCACCCAUGUAGGAUAUGCUAUCGACU | 9.7 | 95.8 | – | – |
| GAGCUAUGAGGAUAUGCAUAUAUACGGUUUCGUGUGGUACUACAUGAGGAUCACCCAUGUAGAAGGCGUGGCUG | 17.7 | 15.1 | – | – |
| GAGGACUGAAUAAUAAGUAGAAAUACAUGAGGAUCACCCAUGUAGGAUAUCGUCAGGAAUACUGACGAGAAGGACAUACAGUCC | 14.1 | 18.1 | – | – |
| GAGGACUGUAAAUUAACUCAAAUACAUGAGGAUCACCCAUGUAAGGAUAUCGUCAGGAAUACUGACGAGAAGGUACAUCAGUCC | 14.4 | 20 | – | – |
| GAGGAUUUUUAGCUGACAUGAGGAUCACCCAUGUCUUGACCCAGAAGGGCGUGGGAUUCCCAACCGCAGGAUAUGGAUAGUCGG | – | – | 64.8 | 35.7 |
| GAGGGUUAAGGAUAUACAUGAGGAUCACCCAUGUAUGGCAAGCCAUAAUCCUCAUUAAGUAGAAGGUAACCUUC | 11.7 | 15.3 | – | – |
| GAGUAGAUAGCAGGAUAUCUAUUUCCUACAUGAGGAUCACCCAUGUAGAUGAUCACCCAUGUAAAGGAGAAGGGCUAUCUAUUC | – | – | 355 | 160 |
